{"source": "ChEMBL document CHEMBL1125672", "about": "“2-acetylpyridine thiosemicarbazones. 13. Derivatives with antifilarial activity” (1991)", "assay_type_in_all_cases": "functional", "key": {"Onchocerca gutturosa [1]": {"system": "Onchocerca gutturosa", "test": "Mean motility score for treated Onchocerca gutturosa involving LLCMK2 feeder cells at a concentration of 1.95*10e-8 M at 72 h", "in_short": "(§1)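 One male O. gutturosa per well over LLCMK2 feeder cells in MEM with 10% heat-inactivated FCS, antibiotics and bicarbonate, 5% CO2; compound introduced in DMSO (≤0.016%, equal DMSO in controls). Motility scored 0 (immotile) to 10 (maximal control activity) every 30 min to 4.5 h, then at 1, 2, 3, 4 and 7 days.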"}, "Onchocerca gutturosa [2]": {"system": "Onchocerca gutturosa", "test": "Mean motility score for treated Onchocerca gutturosa involving LLCMK2 feeder cells at a concentration of 1.95*10e-8 M at 96 h", "in_short": "as §1"}, "Onchocerca gutturosa [3]": {"system": "Onchocerca gutturosa", "test": "Mean motility score for treated Onchocerca gutturosa involving LLCMK2 feeder cells at a concentration of 1.95*10e-8 M at 4 h", "in_short": "as §1"}, "Onchocerca gutturosa [4]": {"system": "Onchocerca gutturosa", "test": "Mean motility score for treated Onchocerca gutturosa involving LLCMK2 feeder cells at a concentration of 3.05*10e-8 M at […]", "in_short": "as §1"}, "Onchocerca gutturosa [5]": {"system": "Onchocerca gutturosa", "test": "Colorimetric quantification of male Onchocerca gutturosa viability, expressed as % inhibition of formazan formation at 3.05*10e-9 M conc. by using tetrazolium Dye MTT assay", "in_short": "(§2)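 Single intact male O. gutturosa, cultured with LLCMK2 feeder cells in MEM + 10% heat-inactivated FCS (5% CO2), drug added from DMSO (≤0.016% DMSO in controls). MTT read after 168 h: worm in 0.5 mg/mL MTT, 30 min at 36.5 °C, formazan solubilized in DMSO 1 h at room temperature, absorbance 490 nm vs DMSO blank.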"}, "Onchocerca gutturosa [6]": {"system": "Onchocerca gutturosa", "test": "Mean motility score for treated Onchocerca gutturosa involving LLCMK2 feeder cells at a concentration of 4.88*10e-8M at 168 h", "in_short": "(§3)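 Single male O. gutturosa worms (obtained following abattoir slaughter) per well in Eagle's MEM with 10% heat-inactivated fetal calf serum, penicillin, streptomycin, amphotericin B and bicarbonate, over LLCMK2 feeder cells, 5% CO2 in air. Drug dissolved in DMSO; controls received matched DMSO ≤0.016%. Motility scored 0 (immotile) to 10 (maximum control activity) every 30 min to 4.5 h, then days 1, 2, 3, 4, 7.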"}, "Onchocerca gutturosa [7]": {"system": "Onchocerca gutturosa", "test": "Mean motility score for treated Onchocerca gutturosa involving LLCMK2 feeder cells at a concentration of 4.88*10e-8M at 24 h", "in_short": "as §3"}, "Onchocerca gutturosa [8]": {"system": "Onchocerca gutturosa", "test": "Mean motility score for treated Onchocerca gutturosa involving LLCMK2 feeder cells at a concentration of 4.88*10e-8M at 3 h", "in_short": "as §3"}, "Onchocerca gutturosa [9]": {"system": "Onchocerca gutturosa", "test": "Mean motility score for treated Onchocerca gutturosa involving LLCMK2 feeder cells at a concentration of 4.88*10e-8M at 4 h", "in_short": "as §3"}, "Onchocerca gutturosa [10]": {"system": "Onchocerca gutturosa", "test": "Mean motility score for treated Onchocerca gutturosa involving LLCMK2 feeder cells at a concentration of 4.88*10e-8M at 96 h", "in_short": "as §3"}, "Onchocerca gutturosa [11]": {"system": "Onchocerca gutturosa", "test": "Mean motility score for treated Onchocerca gutturosa involving LLCMK2 feeder cells at a concentration of 5*10e-5 M at 168 h", "in_short": "as §3"}, "Onchocerca gutturosa [12]": {"system": "Onchocerca gutturosa", "test": "Mean motility score for treated Onchocerca gutturosa involving LLCMK2 feeder cells at a concentration of 1.95*10e-8 M at 3 h", "details": "in the assay text read “1.95*10e-7 M” for “1.95*10e-8 M”", "in_short": "as §1"}, "Onchocerca gutturosa [13]": {"system": "Onchocerca gutturosa", "test": "Mean motility score for treated Onchocerca gutturosa involving LLCMK2 feeder cells at a concentration of 3.1*10e-6 M at 72 h", "in_short": "as §3"}, "Onchocerca gutturosa [14]": {"system": "Onchocerca gutturosa", "test": "Mean motility score for treated Onchocerca gutturosa involving LLCMK2 feeder cells at a concentration of 3.1*10e-6 M at 96 h", "in_short": "as §3"}, "Onchocerca gutturosa [15]": {"system": "Onchocerca gutturosa", "test": "Mean motility score for treated Onchocerca gutturosa involving LLCMK2 feeder cells at a concentration of 3.1*10e-6 M at 0.5 h", "in_short": "as §3"}, "Onchocerca gutturosa [16]": {"system": "Onchocerca gutturosa", "test": "Mean motility score for treated Onchocerca gutturosa involving LLCMK2 feeder cells at a concentration of 1.95*10e-8 M at 168 h", "in_short": "as §1"}, "Onchocerca gutturosa [17]": {"system": "Onchocerca gutturosa", "test": "Mean motility score for treated Onchocerca gutturosa involving LLCMK2 feeder cells at a concentration of 1.95*10e-8 M at 24 h", "in_short": "as §1"}, "Onchocerca gutturosa [18]": {"system": "Onchocerca gutturosa", "test": "Mean motility score for treated Onchocerca gutturosa involving LLCMK2 feeder cells at a concentration of 3.1*10e-6 M at 1.5 h", "in_short": "as §3"}, "Onchocerca gutturosa [19]": {"system": "Onchocerca gutturosa", "test": "Mean motility score for treated Onchocerca gutturosa involving LLCMK2 feeder cells at a concentration of 1.95*10e-8 M at 1.5 h", "in_short": "as §1"}, "Acanthocheilonema viteae": {"system": "Acanthocheilonema viteae", "test": "anti-filarial Activity was measured against Acanthocheilonema viteae in jirds at 50 mg/kg/day(5 days) dose", "in_short": "(§4)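 Jirds with established B. pahangi or A. viteae infections were given drug once daily for 5 days by subcutaneous injection, at the maximum tolerated dose and, where supply allowed, graded lower doses. Tolerance was first checked in noninfected jirds with a single 200 mg/kg oral or subcutaneous dose, watching 72 h for excessive weight loss or death. Macrofilarial suppression was the read-out.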"}, "Brugia pahangi": {"system": "Brugia pahangi", "test": "anti-filarial Activity was measured against Brugia pahangi in jirds at 100 mg/kg/day(5 days) dose", "in_short": "as §4"}, "Onchocerca gutturosa [20]": {"system": "Onchocerca gutturosa", "test": "Mean motility score for treated Onchocerca gutturosa involving LLCMK2 feeder cells at a concentration of 3.05*10e-9 M at 0.5 h", "in_short": "as §1"}, "Onchocerca gutturosa [21]": {"system": "Onchocerca gutturosa", "test": "Colorimetric quantification of male Onchocerca gutturosa viability, expressed as % inhibition of formazan formation at 1.21*10e-8M conc. by using tetrazolium Dye MTT assay", "in_short": "as §2"}, "Onchocerca gutturosa [22]": {"system": "Onchocerca gutturosa", "test": "Mean motility score for treated Onchocerca gutturosa involving LLCMK2 feeder cells at a concentration of 5*10e-5 M at 168 h(O = IMMOTILE)", "in_short": "as §3"}, "Onchocerca gutturosa [23]": {"system": "Onchocerca gutturosa", "test": "Mean motility score for treated Onchocerca gutturosa involving LLCMK2 feeder cells at a concentration of 1.21*10e-8M at 0.5 h", "in_short": "as §1"}, "Onchocerca gutturosa [24]": {"system": "Onchocerca gutturosa", "test": "Mean motility score for treated Onchocerca gutturosa involving LLCMK2 feeder cells at a concentration of 1.21*10e-8M at 1 h", "in_short": "as §1"}, "Onchocerca gutturosa [25]": {"system": "Onchocerca gutturosa", "test": "Mean motility score for treated Onchocerca gutturosa involving LLCMK2 feeder cells at a concentration of 1.21*10e-8M at 1.5 h", "in_short": "as §1"}, "Onchocerca gutturosa [26]": {"system": "Onchocerca gutturosa", "test": "Mean motility score for treated Onchocerca gutturosa involving LLCMK2 feeder cells at a concentration of 1.21*10e-8M at 168 h", "in_short": "as §1"}, "Onchocerca gutturosa [27]": {"system": "Onchocerca gutturosa", "test": "Mean motility score for treated Onchocerca gutturosa involving LLCMK2 feeder cells at a concentration of 1.21*10e-8M at 2 h", "in_short": "as §1"}, "Onchocerca gutturosa [28]": {"system": "Onchocerca gutturosa", "test": "Mean motility score for treated Onchocerca gutturosa involving LLCMK2 feeder cells at a concentration of 3.05*10e-9 M at 1 h", "in_short": "as §1"}, "Onchocerca gutturosa [29]": {"system": "Onchocerca gutturosa", "test": "Mean motility score for treated Onchocerca gutturosa involving LLCMK2 feeder cells at a concentration of 3.05*10e-9 M at 2.5 h", "in_short": "as §3"}, "Onchocerca gutturosa [30]": {"system": "Onchocerca gutturosa", "test": "Mean motility score for treated Onchocerca gutturosa involving LLCMK2 feeder cells at a concentration of 1.21*10e-8M at 72 h", "in_short": "as §1"}, "Onchocerca gutturosa [31]": {"system": "Onchocerca gutturosa", "test": "Mean motility score for treated Onchocerca gutturosa involving LLCMK2 feeder cells at a concentration of 1.94*10e-7M at 1 h", "in_short": "as §1"}, "Onchocerca gutturosa [32]": {"system": "Onchocerca gutturosa", "test": "Mean motility score for treated Onchocerca gutturosa involving LLCMK2 feeder cells at a concentration of 1.94*10e-7M at 72 h", "in_short": "as §1"}, "Onchocerca gutturosa [33]": {"system": "Onchocerca gutturosa", "test": "Mean motility score for treated Onchocerca gutturosa involving LLCMK2 feeder cells at a concentration of 1.94*10e-7M at 168 h(O = IMMOTILE)", "in_short": "as §1"}}}
{"smiles": "C/C(=N\\NC(=S)N1CCCCCC1)c1ccccn1", "values": [{"measurement": "Motility", "setting": "Onchocerca gutturosa [1]", "result": 1}, {"measurement": "Motility", "setting": "Onchocerca gutturosa [2]", "result": 0}, {"measurement": "Motility", "setting": "Onchocerca gutturosa [3]", "result": 10}, {"measurement": "Motility", "setting": "Onchocerca gutturosa [4]", "result": 8.5}, {"measurement": "Inhibition", "setting": "Onchocerca gutturosa [5]", "result": 19.5, "unit": "%"}, {"measurement": "Motility", "setting": "Onchocerca gutturosa [6]", "result": 0}, {"measurement": "Motility", "setting": "Onchocerca gutturosa [7]", "result": 4}, {"measurement": "Motility", "setting": "Onchocerca gutturosa [8]", "result": 9}, {"measurement": "Motility", "setting": "Onchocerca gutturosa [9]", "result": 8.8}, {"measurement": "Motility", "setting": "Onchocerca gutturosa [10]", "result": 1.5}, {"measurement": "Motility", "setting": "Onchocerca gutturosa [11]", "result": 0}, {"measurement": "Motility", "setting": "Onchocerca gutturosa [12]", "result": 10}, {"measurement": "Motility", "setting": "Onchocerca gutturosa [13]", "result": 0}, {"measurement": "Motility", "setting": "Onchocerca gutturosa [14]", "result": 0}, {"measurement": "Motility", "setting": "Onchocerca gutturosa [15]", "result": 9.5}, {"measurement": "Motility", "setting": "Onchocerca gutturosa [16]", "result": 0}, {"measurement": "Motility", "setting": "Onchocerca gutturosa [17]", "result": 8}, {"measurement": "Motility", "setting": "Onchocerca gutturosa [18]", "result": 9.8}, {"measurement": "Motility", "setting": "Onchocerca gutturosa [19]", "result": 9.5}]}
{"smiles": "C/C(=N\\NC(S)=Nc1ccccc1N)c1ccccn1", "values": [{"measurement": "Suppression", "setting": "Acanthocheilonema viteae", "result": 100, "unit": "%"}, {"measurement": "Suppression", "setting": "Brugia pahangi", "result": 100, "unit": "%"}, {"measurement": "Motility", "setting": "Onchocerca gutturosa [20]", "result": 8.8}, {"measurement": "Inhibition", "setting": "Onchocerca gutturosa [21]", "result": 27.9, "unit": "%"}, {"measurement": "Motility", "setting": "Onchocerca gutturosa [22]", "result": 0}, {"measurement": "Motility", "setting": "Onchocerca gutturosa [23]", "result": 9}, {"measurement": "Motility", "setting": "Onchocerca gutturosa [24]", "result": 8.5}, {"measurement": "Motility", "setting": "Onchocerca gutturosa [25]", "result": 4.3}, {"measurement": "Motility", "setting": "Onchocerca gutturosa [26]", "result": 1}, {"measurement": "Motility", "setting": "Onchocerca gutturosa [27]", "result": 3.3}, {"measurement": "Motility", "setting": "Onchocerca gutturosa [28]", "result": 8.8}, {"measurement": "Motility", "setting": "Onchocerca gutturosa [29]", "result": 7.5}, {"measurement": "Motility", "setting": "Onchocerca gutturosa [30]", "result": 6.8}, {"measurement": "Motility", "setting": "Onchocerca gutturosa [31]", "result": 9.8}, {"measurement": "Motility", "setting": "Onchocerca gutturosa [32]", "result": 1.5}, {"measurement": "Motility", "setting": "Onchocerca gutturosa [33]", "result": 0}]}
